Source: ChEMBL document CHEMBL5712082, “PRMT5-mediated regulation of developmental myelination” (Nat Commun, 2018)
The source made the active and inactive calls. The calls are words filed in the database; no cut-off is given here.

What was measured:
[1] = target: Protein arginine N-methyltransferase 5 (Mus musculus) (UniProt Q8CIG8); assay: Inhibition of PRMT5 in mouse oligodendrocyte progenitor cells assessed as decreased in number of differentiating cells in presence of 100 uM KAT inhibitor Butyrolactone-3 after 24 to 48 hrs by CNP and MBP staining based assay; conditions: Oligodendrocyte progenitor cell, time 24-48 hrs
Sequence of Protein arginine N-methyltransferase 5 (Mus musculus) (Q8CIG8 whole entry): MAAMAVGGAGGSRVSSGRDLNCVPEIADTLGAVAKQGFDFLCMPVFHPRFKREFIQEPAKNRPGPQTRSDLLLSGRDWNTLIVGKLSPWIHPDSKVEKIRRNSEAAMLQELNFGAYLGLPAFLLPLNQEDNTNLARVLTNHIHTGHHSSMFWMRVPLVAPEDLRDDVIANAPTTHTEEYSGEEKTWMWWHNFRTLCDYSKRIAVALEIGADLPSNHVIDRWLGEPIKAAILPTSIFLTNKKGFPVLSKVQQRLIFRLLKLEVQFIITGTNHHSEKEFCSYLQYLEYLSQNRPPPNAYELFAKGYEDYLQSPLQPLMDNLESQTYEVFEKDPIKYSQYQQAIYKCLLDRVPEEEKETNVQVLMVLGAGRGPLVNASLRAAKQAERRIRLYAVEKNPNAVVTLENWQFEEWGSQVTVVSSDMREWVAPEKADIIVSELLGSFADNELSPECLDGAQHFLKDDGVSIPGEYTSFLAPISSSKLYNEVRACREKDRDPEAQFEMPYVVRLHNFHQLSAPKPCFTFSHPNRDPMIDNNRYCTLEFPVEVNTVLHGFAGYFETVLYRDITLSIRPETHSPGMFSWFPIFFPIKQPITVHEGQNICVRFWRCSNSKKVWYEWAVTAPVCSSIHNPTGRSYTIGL

[2] = Effect on cell proliferation in mouse oligodendrocyte progenitor cells assessed as Ki67+/PDGFRalpha+ cell count measured after 12 to 48 hrs by immunoreactivity based assay; assay type: toxicity; conditions: time 12-48 hrs
Procedure, shortened: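 P7 mouse OPCs immunopanned for PDGFRα, kept proliferating in SATO medium with PDGF-AA and bFGF, then treated with inhibitor or DMSO. Cells fixed in 4% PFA and immunostained for PDGFRα and KI67. Double-positive (KI67+ PDGFRα+) cells counted by confocal imaging from three biological replicates.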

[3] = target: Protein arginine N-methyltransferase 5 (Mus musculus) (UniProt Q8CIG8); assay: Inhibition of PRMT5 in mouse oligodendrocyte progenitor cells assessed as decrease in levels of H4R3me2s at 10 nM incubated for 24 to 72 hrs by Western blot analysis; assay type: cell-based; conditions: Oligodendrocyte progenitor cell, time 24-72 hrs
[4] = target: Protein arginine N-methyltransferase 5 (Mus musculus) (UniProt Q8CIG8); assay: Inhibition of PRMT5 in mouse oligodendrocyte progenitor cells assessed as increase in levels of H4K5Ac incubated for 24 to 72 hrs by immunoreactivity based analysis; conditions: Oligodendrocyte progenitor cell, time 24-72 hrs
Procedure, shortened: (§1)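 Primary OPCs in growth-factor-free chemically defined medium, treated with DMSO or inhibitor over a time course. Fixed cells immunostained for H4R3me2s or H4K5ac. Nuclear pixel intensity measured by confocal imaging in an average of 395 cells per condition, three biological replicates.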

[5] = target: Protein arginine N-methyltransferase 5 (Mus musculus) (UniProt Q8CIG8); assay: Inhibition of PRMT5 in mouse oligodendrocyte progenitor cells assessed as decreased in number of differentiating cells in presence of 0.2 uM KAT inhibitor NU-9056 after 24 to 48 hrs by CNP and MBP staining based assay; conditions: Oligodendrocyte progenitor cell, time 24-48 hrs
[6] = Effect on cell proliferation in Trp53fl/fl wild type mouse oligodendrocyte progenitor cells at 10 nM by cell count assay; assay type: toxicity, cell-based; conditions: 0.01 µM
Procedure, shortened: (§2)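 Primary OPCs from Trp53fl/fl mice (P7 immunopanning for PDGFRα), uninfected, alongside Cre-retrovirus-infected Trp53−/− counterparts. Cultured in SATO medium with PDGF-AA 10 ng/ml + bFGF 20 ng/ml (proliferating) or without growth factors + T3 60 nM (differentiating). Treated ± 10 nM inhibitor, DMSO controls. Cell counts averaged over three biological replicates.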

[7] = target: Protein arginine N-methyltransferase 5 (Mus musculus) (UniProt Q8CIG8); assay: Inhibition of PRMT5 in mouse oligodendrocyte progenitor cells assessed as decrease in levels of H4R3me2s in presence of 0.2 uM KAT inhibitor NU-9056 after 24 to 48 hrs by immunoreactivity based analysis; conditions: Oligodendrocyte progenitor cell, time 24-48 hrs
[8] = target: Protein arginine N-methyltransferase 5 (Mus musculus) (UniProt Q8CIG8); assay: Inhibition of PRMT5 in mouse oligodendrocyte progenitor cells assessed as decrease in expression of P53-responsive genes ((Mdm2, Cdkn1a, Perp) in presence of 100 uM KAT inhibitor Butyrolactone-3 after 48 hrs by qRT-PCR analysis; assay type: cell-based; conditions: Oligodendrocyte progenitor cell
[9] = target: Protein arginine N-methyltransferase 5 (Mus musculus) (UniProt Q8CIG8); assay: Inhibition of PRMT5 in mouse oligodendrocyte progenitor cells assessed as decrease in expression of P53-responsive genes ((Mdm2, Cdkn1a, Perp) in presence of 0.2 uM KAT inhibitor NU-9056 after 48 hrs by qRT-PCR analysis; assay type: cell-based; conditions: Oligodendrocyte progenitor cell
[10] = target: Protein arginine N-methyltransferase 5 (Mus musculus) (UniProt Q8CIG8); assay: Inhibition of PRMT5 in mouse oligodendrocyte progenitor cells assessed as decrease in levels of H4R3me2s in presence of 100 uM KAT inhibitor Butyrolactone-3 after 24 to 48 hrs by immunoreactivity based analysis; conditions: Oligodendrocyte progenitor cell, time 24-48 hrs
[11] = target: Protein arginine N-methyltransferase 5 (Mus musculus) (UniProt Q8CIG8); assay: Inhibition of PRMT5 in mouse oligodendrocyte progenitor cells assessed as decrease in levels of H4R3me2s incubated for 24 to 72 hrs by immunoreactivity based analysis; conditions: Oligodendrocyte progenitor cell, time 24-72 hrs; procedure, shortened: as §1
[12] = target: Protein arginine N-methyltransferase 5 (Mus musculus) (UniProt Q8CIG8); assay: Inhibition of PRMT5 in mouse oligodendrocyte progenitor cells assessed as increase in levels of H4K5Ac at 10 nM incubated for 24 to 72 hrs by Western blot analysis; assay type: cell-based; conditions: Oligodendrocyte progenitor cell, time 24-72 hrs
[13] = target: Protein arginine N-methyltransferase 5 (Mus musculus) (UniProt Q8CIG8); assay: Inhibition of PRMT5 in Trp53fl/fl wild type mouse oligodendrocyte progenitor cells assessed as decreased in number of differentiating cells at 10 nM by cell count assay; assay type: cell-based; procedure, shortened: as §2
[14] = target: Protein arginine N-methyltransferase 5 (Mus musculus) (UniProt Q8CIG8); assay: Inhibition of PRMT5 in Trp53-/- mouse oligodendrocyte progenitor cells assessed as reduction of the number of cleaved caspase--3-positive CNP+ cells in differentiating OPCs; assay type: cell-based; conditions: Oligodendrocyte progenitor cell
Procedure, shortened: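 Trp53−/− OPCs (Trp53fl/fl OPCs infected with Cre retrovirus) and Trp53fl/fl OPCs held in differentiating conditions (no growth factors, 60 nM T3) with or without 10 nM inhibitor. Immunostained for CNP and cleaved caspase-3 with DAPI. CNP+/DAPI+ ratio and cleaved caspase-3 intensity from three biological replicates, expressed relative to untreated cells of the same genotype.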

[15] = target: Protein arginine N-methyltransferase 5 (Mus musculus) (UniProt Q8CIG8); assay: Inhibition of PRMT5 in mouse oligodendrocyte progenitor cells assessed as decrease in expression of P53-responsive genes ((Mdm2, Cdkn1a, Perp) after 48 hrs by qRT-PCR analysis; assay type: cell-based; conditions: Oligodendrocyte progenitor cell
[16] = tested on: Oligodendrocyte progenitor cell; assay: Inhibition of HDAC in mouse oligodendrocyte progenitor cells assessed as decreased in number of differentiating cells at 20 nM after 24 to 48 hrs by CNP and MBP staining based assay; conditions: time 24-48 hrs

| SMILES | inhibition [1] | Activity [2] | inhibition [3] | inhibition [4] | inhibition [5] | Activity [6] | inhibition [7] | inhibition [8] | inhibition [9] | inhibition [10] | inhibition [11] | inhibition [12] | inhibition [13] | inhibition [14] | inhibition [15] | inhibition [16] |
| --- | --- | --- | --- | --- | --- | --- | --- | --- | --- | --- | --- | --- | --- | --- | --- | --- |
| O=C(NC[C@H](O)CN1CCc2ccccc2C1)c1ccnc(NC2CCC2)c1 | inactive | Non-Toxic | Active | Active | inactive | Toxic | inactive | inactive | inactive | inactive | Active | Active | Active | Active | Active | – |
| CC(/C=C/C(=O)NO)=C\[C@@H](C)C(=O)c1ccc(N(C)C)cc1 | – | – | – | – | – | – | – | – | – | – | – | – | – | – | – | Active |
